This is a sample that favours compounds with a hit; in the whole collection about 2.2% have one here.
CR mimetic SO: reduction of superoxide in aged yeast, primary screen, HTS; S. cerevisiae aged cells, superoxide DHE fluorescence; stronger effect = lower value; superoxide response (% of plate mean), % at 10 µM; 0.18% of 330,000 active;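 active means superoxide response under a set limit, about three screen SD below normal, cut at about 65% in these data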;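 further: yeast aged for seven days with compound at 30 °C before DHE staining; 100% = average MFI of all compound-treated wells on the plate with controls excluded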
PglD inh: C. jejuni PglD acetyltransferase inhibitors, primary screen, biochemical, DTNB colorimetric, single point; UDP-N-acetylbacillosamine N-acetyltransferase PglD (Campylobacter jejuni); purified PglD enzyme, DTNB colorimetric CoA detection; inhibition, % at 12.5 µM; 0.098% of 360,000 active; in the data active means inhibition above about 16%, passing the limit was not always enough
Mot1-301 SUMO: yeast Mot1-301 growth rescue at high temperature, primary screen, SUMOylation pathway inhibitor project, S. cerevisiae, ATP luminescence, 38.5C. S. cerevisiae Mot1-301 growth rescue; percent above DMSO median, 100 means doubled. growth rescue, % at 18.8 µM. 1% of 320,000 active;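 active means every valid replicate shows activation above 250% relative to neutral control wells; inactive means the rest, any valid replicate at or below 250%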;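 further: OY570 slx delta 5 strain wells were the positive control but not used for scaling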
rRNA inh HTS: reduced GFP signal of wild-type E. coli, primary screen, bacterial rRNA inhibitor project, GFP/RFP fluorescence, OD600, single point. 1.6% of 350,000 active. AID 720706, 2013. E. coli WT GFP vs humanized-ribosome RFP mutants, 24 h; stronger effect = lower value; DMSO median 0, no signal -100. GFP signal change (wild-type ribosome), % (test concentration not listed);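 active means significant combined selectivity score with lowered wild-type GFP, culture density cut under 30%, mutant RFP and density less affected; inactive means any of these conditions unmet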
Cneo AK release: Cryptococcus neoformans cell lysis inducers, primary screen, AK release luminescence, single concentration | C. neoformans lysis, adenylate kinase release luminescence, 4 h; normalised: neutral wells 0, clomiphene wells 100 | lysis activity, % at 15 µM | 0.2% of 360,000 active | AID 651654, 2012;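 active means mean lysis activity across replicates of at least 80%, whatever share of replicates individually reach that level; inactive means mean lysis activity below 80%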
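Material: C. neoformans cells | Amount: Yeast cell density of 5 × 10^6 cells/mL | Medium: Fresh YPD growth medium | Dosing: Single dose | Times: Static 4 h at 37 °C with compound, 1 h detection | Detection: AK luminescence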
Mot1 SUMO dose: growth restoration of Mot1-301 yeast on galactose, dose response, SUMO pathway inhibitor project, whole organism, S. cerevisiae, ATP luminescence, cherry-picked samples | shares compounds with Mot1-301 SUMO | S. cerevisiae Mot1-301 galactose growth, 24 h; -100 = growth of slx-deleted rescue strain | growth activity, percent, % at 42 µM | 2,300 tested, under 10 active;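 active means Signal drops as the depositor expects, and the fitted half-maximal dose is no more than ten times the top valid tested dose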;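 further: more negative values mean stronger growth rescue toward the control strain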
Numbers without * were called inactive; . = no result shown; + = active, no number; [ ] = remark or other dose.

SMILES	CR mimetic SO	PglD inh	Mot1-301 SUMO	rRNA inh HTS	Cneo AK release	Mot1 SUMO dose
CC(C)C(=O)Nc1ncc(Cc2cccc(Cl)c2)s1	93	.	-13	-28	.	.
COCCN1C(=O)c2ccc(C(=O)Nc3nccs3)cc2C1=O	106	1	23	.	5	.
CNC[C@@H]1Oc2ccc(N)cc2C(=O)N(C)C[C@@H]1C	.	.	.	3	.	.
Fc1ccc2nc(C3CCN(Cc4nc(CC5CC5)no4)CC3)[nH]c2c1	105	.	460*	-4	.	0
O=C(CSc1ccc(-c2ccc(Cl)cc2)nn1)N1CCCc2ccccc21	106	-2	-23	-20	-1	.
CCOC(=O)c1oc2c(c1C)C(=O)CCC2	105	6	934*	.	-1	0
COc1ccccc1NC(=S)N(Cc1ccco1)Cc1cc2cccc(C)c2[nH]c1=O	99	-3	387*	.	3	0
CN(C)c1oc(-c2ccccc2Cl)nc1S(=O)(=O)c1ccccc1	96	0	636*	4	3	0
O=C(COc1ncnc2scc(-c3ccc(F)cc3)c12)NCc1ccco1	101	1	-10	.	-1	.
C[C@@H]1CN([C@H](C)CO)C(=O)c2cc(NS(=O)(=O)c3cccs3)ccc2O[C@@H]1CN(C)Cc1ccncc1	.	1	.	1	-12	.
Cn1c(N/N=C/c2cc3ccccc3nc2Cl)nc2ccccc21	88	.	44	.	.	.
COc1ccc(OC)c(NC(=O)CCN2CCN(Cc3ccccc3)CC2)c1	85	4	-3	.	1	.
CCCCCNC(=O)c1ccc2c(=O)n(CC3CCCO3)c(=O)[nH]c2c1 (stereo not given)	107	-1	773*	.	-1	0
CCS(=O)(=O)NCC[C@@H]1CC[C@@H](NS(=O)(=O)c2ccccc2C)[C@@H](CO)O1	.	-3	.	2	0	.
CC(C)C(=O)Nc1cccc(-c2nc3ncccc3o2)c1	100	-6	+	-3	2	1
COc1ccc(C2=NN(C(=S)Nc3ccccc3)C(c3ccccc3)C2)cc1 (stereo not given)	92	.	+	.	.	-1
CC(C)NC(=O)Nc1ccc2c(c1)CC(=O)N([C@@H](C)CO)C[C@H](C)[C@@H](CN(C)C)O2	.	3	.	2	-3	.
CN1C(=S)SC2CS(=O)(=O)CC21C (stereo not given)	112	-1	517*	12	-2	0[21 µM]
CCOC(=O)CN1NC2(CCC(C(C)(C)C)CC2)NC1=S (stereo not given)	89	2	500*	.	1	0
C/C(=N\NC(=O)c1ccc(Cl)cc1)c1cccnc1	109	2	714*	3	-2	1
c1ccc2c(c1)OCCOCCOc1ccccc1OCCOCCO2	104	.	735*	14	.	1
O=C(COC(=O)/C=C/c1ccco1)Nc1ncc(C(F)(F)F)cc1Cl	105	-2	588*	3	-2	0
CCCNC(=O)Nc1ccc2c(c1)C(=O)N(C)[C@@H]1CC[C@H](CC(=O)NCC3CCCCC3)O[C@H]1CO2	.	0	.	-1	-1	.
O=C(COC(=O)Cc1ccsc1)NC1CCCCCC1	97	.	609*	.	.	-1
CC(=O)N1c2ccc([N+](=O)[O-])cc2NC(=O)CC1C (stereo not given)	102	-3	600*	.	-4	-1
SMILES	CR mimetic SO	PglD inh	Mot1-301 SUMO	rRNA inh HTS	Cneo AK release	Mot1 SUMO dose
CNS(=O)(=O)c1cccc(C(=O)NCC2(N3CCCCC3)CCCCC2)c1	101	-1	402*	4	-1	0
Cc1ccc(N2C(=O)c3cccc4c(N5CCN(C)CC5)ccc(c34)C2=O)c2cccnc12	100	.	702*	.	.	-1
COc1ccc(NC(=O)CN2CCN(CC(=O)Nc3ccccc3OC)CC2)c(OC)c1	.	2	.	5	1	.
CC(NC(=O)N(Cc1ccccc1)Cc1ccc2c(c1)OCO2)(C(F)(F)F)C(F)(F)F	96	3	-6	.	-2	.
COc1ccc(-c2noc(CCC(=O)N3CCN(c4cccc(C(F)(F)F)c4)CC3)n2)cc1	102	-1	-1	.	-1	.
O=C(CCCOc1ccccc1)N1CCCc2ccccc21	92	-4	4	.	1	.
C=CSc1sc(Cl)c(N(C)C)c1[N+](=O)[O-]	102	-4	411*	20	-3	0
Cc1[nH]n(-c2ccccc2)c(=O)c1C(C[N+](=O)[O-])c1ccc(Br)cc1 (stereo not given)	91	.	524*	.	.	-1
COc1ccccc1NC(=O)NCCc1c[nH]c2ccccc12	97	.	840*	-22*	.	-1
Cc1ccc(NC(=O)COC(=O)c2nn(-c3ccc(Cl)cc3)cc2O)cc1	96	5	20	-10	0	.
CC1CCN(CCCCOc2cccc(C(C)C)c2)CC1	95	-2	408*	-3	-3	-1
O=c1[nH]c(=O)n([C@H]2C[C@H](O)[C@@H](CO)O2)cc1Br	117	1	-10	-1	1	.
C[C@H](CO)N1C[C@H](C)[C@@H](CN(C)Cc2ccc(C(=O)O)cc2)Oc2ccc(NC(=O)CCN3CCOCC3)cc2CC1=O	.	2	.	3	-5	.
Fc1ccc(NC(=S)Nc2cccc(Cl)c2)cc1	92	.	2	.	.	.
CN1CCCC(n2nc(Cc3ccc(Cl)cc3)c3ccccc3c2=O)CC1 (stereo not given)	98	3	396*	-9	1	0
O=C(CCSc1ccccc1)NNC(=O)c1ccccc1F	92	.	517*	9	.	0
CCOc1ccccc1C1CC(=O)Nc2cc3c(cc21)OCO3 (stereo not given)	90	5	.	.	0	.
O=C(C[C@H]1CC[C@@H]2[C@H](COC[C@H](O)CN2CCC(F)(F)F)O1)NCC1CCCCC1	.	5	.	-2	56	.
Cc1nnc(N=c2ssnc2Cl)o1	106	2	606*	5	2	-1
CO[C@H]1CN(C)C(=O)c2cc(NS(C)(=O)=O)ccc2OC[C@H](C)N(Cc2nccs2)C[C@@H]1C	.	0	.	0	0	.
CSCCc1nc(SCC(=O)Nc2nnc(C)s2)[nH]c1C	113	-5	+	.	-2	1
CC(OC(=O)c1cnccn1)C(=O)c1ccccc1 (stereo not given)	97	.	433*	5	.	0
COc1ccc(-c2csc(NC(=O)CCS(=O)(=O)c3ccccc3)n2)c(OC)c1	112	.	454*	-19	.	0
O=C(CN1CCCCCCC1)Nc1ccc(Cl)cc1Cl	85	.	-8	-53	.	.

Screens: PubChem, several laboratories
